Consider four molecules from ChEMBL document CHEMBL3407426, “Synthesis and biological evaluations of novel endomorphin analogues containing α-hydroxy-β-phenylalanine (AHPBA) displaying mixed μ/δ opioid receptor agonist and δ opioid receptor antagonist activities” (Eur J Med Chem, 2015).

In one series the target is Mu-type opioid receptor (Rattus norvegicus, UniProt P33535). Kind of series: Displacement of [3H]DAMGO from rat cortex mu opioid receptor after 30 mins by liquid scintillation counting analysis. An outline of the steps: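 Rat cortex membranes prepared in 50 mM Tris pH 7.4, spun 16,500 rpm for 10 min, and incubated 30 min at 37 °C. Competition against [³H]DAMGO. Assay ended by filtration on BSA-soaked GF/B filters. Ki values are means of two experiments.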
(Displacement assays read how much labelled ligand stays bound in the presence of the test substance.)

Series [1] addresses Delta-type opioid receptor (Rattus norvegicus, UniProt P33533). Description: Displacement of [3H]DPDPE from rat cortex delta opioid receptor after 2.5 hrs by liquid scintillation counting analysis.
In series [2] the target is Mu-type opioid receptor (Homo sapiens) (UniProt P35372). Description: Agonist activity at mu opioid receptor (unknown origin) expressed in HEK293 cells assessed as change in cell morphology at 3.3 uM measured over 30 mins by label free binding assay relative to DAMGO. It counts as cell-based. In a few lines: (§1)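 Label-free biosensor (BIND) measuring cell spreading as increase in peak wavelength value. MOR in HEK293 cells, DOR in CHO cells, seeded 2 × 10⁴/well on fibronectin/collagen/albumin-coated plates and incubated overnight. Assay buffer was HBSS with 0.5–1% DMSO, equilibrated 30 min at room temperature before a baseline read. Compound added to a final 3.3 µM and read over 30 min. Response given as % of DAMGO 300 nM (MOR, n = 2) or DPDPE 10 nM (DOR, n = 4).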

The target of series [3] is T1, Delta-type opioid receptor (Homo sapiens, UniProt P41143). Kind of series: Agonist activity at delta opioid receptor (unknown origin) expressed in CHO cells assessed as change in cell morphology at 3.3 uM measured over 30 mins by label free binding assay relative to DPDPE. It counts as cell-based. An outline of the steps: as §1
In series [4] the target is T1, Delta-type opioid receptor. Description: Agonist activity at delta opioid receptor (unknown origin) expressed in CHO cells assessed as inhibition of forskolin-induced cAMP production at 500 nM after 30 mins by europium cryptate/d2 dye-based FRET analysis relative to DPDPE. It counts as functional, cell-based. An outline of the steps:
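DOR-expressing CHO cells, 20,000/well, exposed to test compound at 500 nM with 4 µM forskolin in PBS containing 1 mM IBMX for 30 min at room temperature. Cells then lysed with Europium cryptate and d2 acceptor reagents for 1 h, and cAMP read by FRET. Expressed as % of the 500 nM DPDPE response, n = 4.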
(In general: cAMP levels reflect the balance of adenylyl cyclase and phosphodiesterase activity.)

Series [5] is described as follows: Half life in rat brain homogenate at 10 uM. The class given is ADME, tissue-based. In a few lines:
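Peptide at a final 10 µM in rat brain homogenate (protein 21.2 mg/mL), incubated at 37 °C. Aliquots quenched in acetonitrile with internal standard in triplicate, centrifuged, and analysed by LC-MS/MS in MRM mode. Half-life from pseudo-first-order loss of the analyte/internal-standard ratio; mean of at least three experiments ± SEM.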

Series [6] deals with Mus musculus. Description: Antinociceptive activity in icv dosed C57BL/6J mouse assessed as latency to withdrawal tail after 20 mins by 55 degC warm-water tail withdrawal assay. It counts as functional. In a few lines: (§2)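 Mouse 55 °C warm-water tail-withdrawal test with a baseline latency taken before dosing and a 15 s cut-off. Single i.c.v. injection of 5 µL into the lateral ventricle under light isoflurane. Latency measured at 10-min intervals, with dose–response values taken at peak: 20 min for peptides, 30 min for morphine. Mean % antinociception from 8 mice; ED₅₀ with 95% CI.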

Series [7] has as its system Mus musculus. Description: Antinociceptive activity in mu opioid receptor knock out mouse assessed as latency to withdrawal tail at 100 nmol, icv after 30 mins by 55 degC warm-water tail withdrawal assay. It counts as functional, organism-based. An outline of the steps: (§3)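 Tail-withdrawal test at 55 °C, read 30 min after i.c.v. dosing (100 or 30 nmol), in MOR KO or KOR KO mice. Wild-type C57BL/6J mice were instead pretreated with naltrindole 20 mg/kg, route given as i.p. in the methods and s.c. in the legend, 20 min before dosing. n = 8 mice; one-way ANOVA with Tukey's test.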

Series [8] relates to Mus musculus. Description: Antinociceptive activity in kappa opioid receptor knock out mouse assessed as latency to withdrawal tail at 100 nmol, icv after 30 mins by 55 degC warm-water tail withdrawal assay. The class given is functional, organism-based. In a few lines:
as §3

Series [9] concerns Mus musculus. Kind of series: Antinociceptive activity in wild type C57BL/6J mouse assessed as latency to withdrawal tail at 100 nmol, icv treated with delta opioid receptor anatgonist naltrindole for 20 mins prior to compound treatment measured after 30 mins by 55 degC warm-water tail withdrawal assay. It counts as functional, organism-based. In a few lines:
as §3

In series [10] the test system is Mus musculus. Description: Toxicity in C57BL/6J mouse assessed as impairment of locomotor co-ordination at 100 nmol, icv administered 15 mins prior to assessment in accelerated speed trials measured over 60 mins by rotorod test. It counts as organism-based. The following applies: in vivo, icv_or_intrathecal, 1 h. In a few lines:
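Rotorod test after seven habituation trials, the last used as baseline. Mice given vehicle (50% DMSO) or 100 nmol i.c.v. Latency to fall recorded over 60 min and expressed as % change from baseline per 10 min. 8–18 mice; two-way ANOVA.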
For orientation: Falling from the rotarod earlier than controls is read as motor impairment.

Series [11] has as its system Mus musculus. Description: Antinociceptive activity in icv dosed C57BL/6J mouse assessed as latency to withdrawal tail after 30 mins by 55 degC warm-water tail withdrawal assay. It counts as functional. In a few lines: as §2
Series [12] concerns Mus musculus. Description: Antinociceptive activity in icv dosed C57BL/6J mouse assessed as latency to withdrawal tail administered first dose for 8 hrs followed by second dose measured after 30 mins by 55 degC warm-water tail withdrawal assay. It counts as functional. In a few lines:
(§4)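 Acute tolerance in the mouse 55 °C warm-water tail-withdrawal test, 15 s cut-off. First i.c.v. dose at time 0 (morphine 3 nmol or test peptide 2 nmol), then a second i.c.v. dose of 0.1–100 nmol 8 h later. Latency read 30 min after the second dose for morphine and 20 min for the peptide. n = 8 mice per point; ED₅₀ with 95% CI by nonlinear regression.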

A further series is filed under the species Rattus norvegicus. Description: Selectivity ratio of Ki for rat cortex mu opioid receptor to Ki for rat cortex delta opioid receptor. An outline of the steps: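 Ki ratio (MOR/DOR), from Ki values that are means of two experiments. MOR: rat cortex homogenized in 50 mM Tris pH 7.4, spun, preincubated 30 min at 37 °C, spun again, then resuspended with bovine serum; displacement of [3H]DAMGO. DOR: 2 nM [3H]DPDPE; 2.5 h at 25 °C; unlabeled DPDPE as competitor. Filtration on GF/B.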

Series [13] in a line: Selectivity ratio of Ki for guinea pig cortex/cerebella kappa opioid receptor to Ki for rat cortex delta opioid receptor. In a few lines:
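Ki ratio (KOR/DOR), from Ki values that are means of two experiments. KOR: guinea pig cortex and cerebellum membranes in 50 mM Tris pH 7.4 with 10 mM MgCl2; 2 nM [3H]U69,593; 2 h at 25 °C; unlabeled U50,488 defines the curve and nonspecific binding. Filtration on GF/B.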

For series [14], the target named is T1, Delta-type opioid receptor. Kind of series: Agonist activity at delta opioid receptor (unknown origin) expressed in CHO cells assessed as change in cell morphology measured over 30 mins by label free binding assay. It counts as cell-based. An outline of the steps: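 DOR-expressing CHO cells on coated plates in a label-free BIND biosensor, with the increase in peak wavelength value read over 30 min after compound addition. HBSS buffer with 0.5–1% DMSO, baseline read first. Points are means of two separate assays.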

The test system of series [15] is Mus musculus. Kind of series: Antinociceptive activity in C57BL/6J mouse assessed as latency to withdrawal tail at 100 nmol, icv measured up to 80 mins by 55 degC warm-water tail withdrawal assay. The class given is functional, organism-based. In a few lines:
as §2

Series [16] has as its system Mus musculus. Description: Antinociceptive activity in mu opioid receptor knock out mouse assessed as latency to withdrawal tail at 30 nmol, icv after 30 mins by 55 degC warm-water tail withdrawal assay. It counts as functional, organism-based. An outline of the steps:
as §3

Series [17] has as its system Mus musculus. Kind of series: Antinociceptive activity in kappa opioid receptor knock out mouse assessed as latency to withdrawal tail at 30 nmol, icv after 30 mins by 55 degC warm-water tail withdrawal assay. It counts as functional, organism-based. An outline of the steps: as §3
Series [18] relates to Mus musculus. Kind of series: Antinociceptive activity in wild type C57BL/6J mouse assessed as latency to withdrawal tail at 30 nmol, icv treated with delta opioid receptor anatgonist naltrindole for 20 mins prior to compound addition measured after 30 mins by 55 degC warm-water tail withdrawal assay. The class given is functional, organism-based. In a few lines:
as §3

In series [19] the test system is Mus musculus. Kind of series: Inhibition of delta opioid receptor agonist SNC-80-induced antinociceptive activity in C57BL/6J mouse assessed as latency to withdrawal tail at 30 nmol, icv administered 90 mins prior to SNC-80 treatment measured after 40 mins by 55 degC warm-water tail withdrawal assay. It counts as functional, organism-based. In a few lines:
(§5)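 C57BL/6J mice given 30 nmol i.c.v. 90 min before morphine 10 mg/kg i.p., U50,488 10 mg/kg i.p., or SNC-80 100 nmol i.c.v. Tail-withdrawal at 55 °C measured 40 min after the agonist. n = 8 mice; Student's t-test.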

In series [20] the test system is Mus musculus. Description: Inhibition of mu opioid receptor agonist morphine-induced antinociceptive activity in C57BL/6J mouse assessed as latency to withdrawal tail at 30 nmol, icv administered 90 mins prior to morphine treatment measured after 40 mins by 55 degC warm-water tail withdrawal assay. It counts as functional, organism-based. In a few lines: as §5

In series [21] the test system is Mus musculus. Kind of series: Inhibition of kappa opioid receptor agonist U50,488-induced antinociceptive activity in C57BL/6J mouse assessed as latency to withdrawal tail at 30 nmol, icv administered 90 mins prior to U50,488 treatment measured after 40 mins by 55 degC warm-water tail withdrawal assay. It counts as functional, organism-based. An outline of the steps:
as §5

Series [22] deals with Mus musculus. Kind of series: Antinociceptive activity in icv dosed C57BL/6J mouse assessed as latency to withdrawal tail administered first dose for 8 hrs followed by second dose measured after 20 mins by 55 degC warm-water tail withdrawal assay. The class given is functional. In a few lines:
as §4

Active and inactive are the calls of the source. Where a SMILES comes first, the peptide text is derived from it. [ ]: non-standard residue; d: D form. ξ: configuration not given here. Dmt = Cc1cc(O)cc(C)c1C[C@H](N)C(=O)O; ξTiq(1-COOH) = O=C(O)C1NCCc2ccccc21; β3hF = N[C@H](CC(=O)O)Cc1ccccc1

T1 sequence (P41143 whole entry): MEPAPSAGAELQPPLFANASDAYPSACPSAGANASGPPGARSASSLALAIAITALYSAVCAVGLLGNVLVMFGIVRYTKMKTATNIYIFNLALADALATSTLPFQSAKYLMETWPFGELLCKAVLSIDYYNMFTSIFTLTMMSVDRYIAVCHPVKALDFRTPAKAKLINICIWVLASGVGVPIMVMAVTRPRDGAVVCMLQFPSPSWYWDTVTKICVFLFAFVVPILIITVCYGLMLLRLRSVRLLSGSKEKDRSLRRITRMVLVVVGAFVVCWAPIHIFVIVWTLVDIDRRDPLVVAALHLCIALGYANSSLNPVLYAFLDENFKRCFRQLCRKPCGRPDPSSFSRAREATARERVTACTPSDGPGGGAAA
Chain of Mu-type opioid receptor (P33535 whole entry): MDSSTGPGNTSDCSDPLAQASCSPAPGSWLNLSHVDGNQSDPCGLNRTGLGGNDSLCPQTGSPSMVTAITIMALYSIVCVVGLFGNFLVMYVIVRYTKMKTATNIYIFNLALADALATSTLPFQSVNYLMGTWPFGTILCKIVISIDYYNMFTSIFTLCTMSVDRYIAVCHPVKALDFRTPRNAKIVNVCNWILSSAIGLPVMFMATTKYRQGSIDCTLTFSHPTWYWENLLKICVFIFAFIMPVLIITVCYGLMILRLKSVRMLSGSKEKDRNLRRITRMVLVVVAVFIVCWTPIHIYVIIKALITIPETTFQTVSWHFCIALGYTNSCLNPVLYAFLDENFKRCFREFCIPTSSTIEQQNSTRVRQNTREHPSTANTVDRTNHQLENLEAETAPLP
Chain of Delta-type opioid receptor (Rattus norvegicus, UniProt P33533) (P33533 whole entry): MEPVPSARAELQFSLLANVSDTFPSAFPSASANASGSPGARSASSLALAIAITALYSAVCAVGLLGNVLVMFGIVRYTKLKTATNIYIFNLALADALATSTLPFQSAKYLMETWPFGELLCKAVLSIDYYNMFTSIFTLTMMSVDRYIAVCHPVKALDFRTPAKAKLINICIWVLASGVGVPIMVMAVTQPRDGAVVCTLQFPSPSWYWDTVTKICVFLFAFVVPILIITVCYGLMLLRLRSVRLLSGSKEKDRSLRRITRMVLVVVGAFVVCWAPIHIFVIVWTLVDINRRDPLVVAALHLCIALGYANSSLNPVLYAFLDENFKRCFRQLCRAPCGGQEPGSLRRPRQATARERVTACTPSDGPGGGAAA
Chain of Mu-type opioid receptor (Homo sapiens) (P35372 whole entry): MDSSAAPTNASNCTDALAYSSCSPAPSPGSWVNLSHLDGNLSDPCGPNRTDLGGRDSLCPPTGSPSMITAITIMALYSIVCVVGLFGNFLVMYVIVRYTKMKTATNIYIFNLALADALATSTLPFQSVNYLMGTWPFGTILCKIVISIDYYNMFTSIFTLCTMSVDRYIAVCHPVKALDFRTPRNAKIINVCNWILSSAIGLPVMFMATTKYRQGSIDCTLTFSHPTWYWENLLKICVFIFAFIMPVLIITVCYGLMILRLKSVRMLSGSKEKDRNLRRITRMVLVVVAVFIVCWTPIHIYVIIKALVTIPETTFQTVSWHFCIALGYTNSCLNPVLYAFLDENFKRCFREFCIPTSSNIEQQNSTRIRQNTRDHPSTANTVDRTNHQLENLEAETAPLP

As to `Cc1cc(O)cc(C)c1C[C@H](N)C(=O)N1CCc2ccccc2C1C(=O)N[C@@H](Cc1ccccc1)C(=O)N[C@@H](Cc1ccccc1)C(N)=O` (stereo partly drawn) (H-[Dmt][ξTiq(1-COOH)]FF-NH2), the figures for the Ki (at Mu-type opioid receptor; in series [1]) were 5 nM and 2 nM, respectively. Also, the Activity in series [2] was 61%; in series [3], 46%; in the series on Mus musculus [6], “Dose-dependent effect”; in the series with Mus musculus [10], “Toxic”. In addition, the inhibition in series [4] worked out at 73%. For the same molecule, the half-life at 10 µM in [5] stood at 6.11 min. Further, the ED50 with Mus musculus [6] was 21.7 nmol. The outcome in the series with Mus musculus [7], with Mus musculus [8] and with Mus musculus [9] was inactive.
For the molecule `CN1CC[C@]23c4c5ccc(O)c4O[C@H]2[C@@H](O)C=C[C@H]3[C@H]1C5` [MORPHINE], in the series on Mus musculus [11], the Activity entry was “Dose-dependent effect” and the ED50 is recorded as 2.35 nmol. In addition, the ED50 in the series with Mus musculus [12] was found to be 22.5 nmol.
Turning to `Cc1cc(O)cc(C)c1C[C@H](N)C(=O)N1CCc2ccccc2C1C(=O)N[C@@H](Cc1ccccc1)C(=O)N[C@H](CC(N)=O)Cc1ccccc1` (stereo partly drawn) (H-[Dmt][ξTiq(1-COOH)]F[β3hF]-NH2), the Ki on Mu-type opioid receptor is 15 nM; in series [1], 1 nM. Also, the Ratio Ki is 15 in the series filed under Rattus norvegicus and 30 in series [13]. The molecule further had a half-life at 10 µM in series [5] of 28.9 min.
Take `Cc1cc(O)cc(C)c1C[C@H](N)C(=O)N1CCc2ccccc2C1C(=O)N[C@@H](Cc1ccccc1)[C@@H](O)C(=O)N[C@@H](Cc1ccccc1)C(N)=O` (stereo partly drawn): the results for the Ki (at Mu-type opioid receptor; in [1]) were 8 nM and 0.7 nM, respectively. Besides, the Activity in [2] is 42%; in series [3], 30%; in the series with Mus musculus [6], “Dose-dependent effect”; with Mus musculus [10] it was “Non-toxic”. Also, the inhibition in series [4] turned out to be 66%. The EC50 in series [14] stood at 23 nM. Also, the half-life at 10 µM in series [5] was more than 120 min. Also, the figures for the ED50 with Mus musculus [6] and with Mus musculus [22] were 1.98 nmol and 0.86 nmol, respectively. For the same molecule, in the series with Mus musculus [15], the outcome was Active. In addition, the result in the series on Mus musculus [16], with Mus musculus [17] and with Mus musculus [18] was inactive. In the series on Mus musculus [19], the inhibition entry is “Active”. In addition, the inhibition entry with Mus musculus [20] and in the series with Mus musculus [21] was “inactive” throughout.

Broadly, the Ki is a measure of affinity in units of concentration, obtained from inhibition or displacement. Low values mean a stronger hold on the target, high ones a looser hold on the target. As usually defined, the inhibition is the relative decrease from the control value, in per cent. In general, half-life refers to the time needed for the level to fall by half in the phase considered. High values mean slow decline, low ones rapid decline. By EC50 is commonly meant the midpoint of the concentration-response curve.
